Screening data (PubChem)
PAX8 reporter – inhibitors of PAX8-driven TPO luciferase reporter, primary screen, RMG-I cells, single concentration; AID 652154, 2013; SteadyGlo, 24 h; 1.2% of 360,000 active; inhibition, % at 12.6 µM;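 active = mean replicate inhibition at least 60% with every replicate also reaching 60%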;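 also: luciferase light reporting Pax8 driven TPO promoter activity; plate controls were median of neutral control wells for no effect and mitoxantrone controls for full effect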
PfHsp90 yeast 2 – growth inhibition of PfHsp90-expressing yeast, primary screen, antimalarial PfHsp90 inhibitor project, S. cerevisiae, BacTiter-Glo luminescence, single point, set 2 | BacTiter-Glo ATP, 48 h; yeast lacking PDR1 and PDR3 efflux regulators | inhibition, % at 9.4 µM | 0.32% of 310,000 active;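 active = every replicate shows inhibition above about 80%, whatever the replicate mean, limit read from the data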;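 also: 0% = DMSO neutral controls and 100% = 20 µM radicicol positive controls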
Rtt109 Vps75 – inhibitors of C. albicans Rtt109/Vps75 HAT, primary screen, biochemical, ThioGlo CoA-SH fluorescence, plate reader; AID 540336, 2011; purified Rtt109/Vps75, 4 h; inhibition, % at 34.9 µM; 0.16% of 330,000 active; Histone acetyltransferase RTT109 (Candida albicans (strain SC5314 / ATCC MYA-2876)), …;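 active = inhibition of at least 50% in every replicate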
Target sequence (Q5AAJ8 whole entry, looked up): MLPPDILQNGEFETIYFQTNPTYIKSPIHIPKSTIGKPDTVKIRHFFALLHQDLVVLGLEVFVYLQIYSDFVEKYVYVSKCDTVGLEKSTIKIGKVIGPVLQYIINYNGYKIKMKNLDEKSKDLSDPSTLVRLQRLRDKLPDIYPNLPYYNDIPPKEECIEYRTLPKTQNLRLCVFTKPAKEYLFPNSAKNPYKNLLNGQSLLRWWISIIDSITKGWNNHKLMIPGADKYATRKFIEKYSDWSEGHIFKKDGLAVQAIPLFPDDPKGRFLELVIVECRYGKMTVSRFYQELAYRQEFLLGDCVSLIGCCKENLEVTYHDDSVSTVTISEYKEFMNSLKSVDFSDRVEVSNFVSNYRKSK
Glyco luc inh – increase of ERlucT glycosylation luciferase signal, primary screen, N-linked glycosylation inhibitor project, D54 ERlucT cells, luminescence, set 2; D54 ERlucT glycosylation luciferase reporter, 24 h; percent of 100 nM tunicamycin response; reporter increase, % at 12.5 µM; 0.23% of 360,000 active;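 active = mean luciferase reporter signal, scaled so untreated is 0 and the glycosylation-blocking control 100, at or above a set limit in every replicate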;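 also: luciferase carries N-glycosylation sites so blocking glycosylation raises the light; 0% = median of neutral control wells and 100% = median of 100 nM tunicamycin wells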
HIV Env fusion – inhibitors of HIV-1 Env-driven cell-cell fusion, primary screen, HeLa-JRFL effector, CEM21 target cells, luciferase | inhibition, % at 12.3 µM | 1.1% of 360,000 active | AID 651610, 2012;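 active = mean replicate inhibition score of at least 50 and every replicate individually at or above 50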;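 also: 0% = plate neutral controls and 100% = maraviroc near 300 nM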
Arr AP2 block – inhibitors of beta-arrestin/AP2 binding, primary screen, biochemical, GPCR trafficking, flow cytometry; beta-arrestin 1 C-terminal peptide binding to AP2 beta2-adaptin appendage (human); FITC-arrestin peptide / GST-AP2 beads; AP2 beta2 appendage carries R879A mutation; inhibition, % at 10 µM; 0.31% of 340,000 active;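 active = inhibition above a set limit, near 3 SD of compounds lacking own fluorescence, cut at about 54% in these data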;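 also: plate controls were DMSO wells for no effect and 5 µM unlabelled arrestin peptide for full effect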
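Test system: GST-tagged AP2 beta2-adaptin appendage (R879A) on 4 µm glutathione beads; also added: fluorescein-tagged arrestin peptide at 50 nM final; timing: 12 min plus 1 h, RT; signal: flow cytometry, FL1 (488/535 nm); read-out: percent drop in bead-associated FITC signal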
* hit, by the source's call; ? = inconclusive; · = no result given; + = active, no number; [ ] = dose if it differs, or a comment. Only some compounds are listed: those with a hit (about 2.3% of all), similar ones and a draw of the others.

SMILES	PAX8 reporter	PfHsp90 yeast 2	Rtt109 Vps75	Glyco luc inh	HIV Env fusion	Arr AP2 block
COc1cccc(S(=O)(=O)N(C)C[C@@H]2OCc3ccccc3-c3c(n(C)c4ccccc34)C(=O)N([C@H](C)CO)C[C@H]2C)c1	44	·	·	·	-13[16.7 µM]	·
O=C1C(=C(I)I)c2ccccc2-c2ccccc21	128*	106*	9	-5	43	16
COc1cccc(OCC(O)CN2CCC(CN3C(=O)c4cccc5cccc(c45)C3=O)CC2)c1 (stereo not drawn)	29	-30	·	19	-1	23
CCS(=O)(=O)Nc1ccc2c(c1)C(=O)N(C)C[C@@H](OC)[C@@H](C)CN(CCC(F)(F)F)[C@@H](C)CO2	·	·	·	·	16[16.7 µM]	·
Cc1ccc(S(=O)(=O)NCC[C@H]2CC[C@@H](NS(=O)(=O)c3ccccc3Cl)[C@@H](CO)O2)cc1	-8	·	·	·	14[16.7 µM]	·
Cc1ccc(NC(=O)c2ccc(Cl)c(N3C(=O)C=CC3=O)c2)cc1	·	124*	-2	-1	·	8
CC(=O)ON=C1C=CC(=C(C#N)c2ccccc2)C=C1	71*	·	·	0	-200	·
Cc1cc(-c2csc(NC(=O)c3ccc(=O)[nH]c3)n2)c(C)n1Cc1ccccc1	13	-33	5	-1	31	9
COc1cccc2c(N/N=C/c3ccccc3)cc(C)nc12	-6	-11	6	-2	20	38
CCc1nc2c(OCc3ccc(C(F)(F)F)cc3)cccn2c1N(C=O)Cc1ccc(OC)cc1	-4	·	·	1	56*	·
C[C@H](CO)N1C[C@H](C)[C@@H](CN(C)S(C)(=O)=O)OCCCC[C@H](C)Oc2ccc(NC(=O)Nc3ccc(F)cc3)cc2C1=O	4	·	·	·	-29[16.7 µM]	·
O=C1c2cccc3c(O)ccc(c23)C(=O)N1c1ccc(Cl)cc1	102*	-1	-8	-5	15	17
O=C(Nc1cccnc1)c1ccc(Cl)c(Cl)c1	9	-3	3	1	-4	11
Cn1c(=O)n(C)c2cc([N+](=O)[O-])c(N3CCN(C(=O)c4ccccc4Br)CC3)cc21	16	-6	1	4	30	3
CN1C(=O)C(N=Nc2ccc([N+](=O)[O-])cc2)SC1=S (stereo not drawn)	1	114*	8	-7	28	1
Cc1cc(C)cc(NC(=O)NC(C)C2CCCO2)c1 (stereo not drawn)	-3	-9	56*	1	0	·
C[C@@H]1CCCCO[C@H](CN(C)Cc2ccc(C(F)(F)F)cc2)[C@H](C)CN([C@H](C)CO)C(=O)c2cc(NC(=O)Nc3ccccc3)ccc2O1	64*	·	·	·	?	·
Cc1noc(C)c1COc1ccc(C(=O)NNC(=O)c2ccccc2F)cc1	·	-11	2	27*	·	-6
C=CCSc1nc(N2CCOCC2)c2c(c1C#N)CC(C)(C)N(C)C2	8	28	-2	0	12	-17
CC(C)(C)SC(=O)CC1NS(=O)(=O)OCC1NC(=O)OCC(Cl)(Cl)Cl (stereo not drawn)	20	-16	-2	-1	63*	2
C(=N\Nc1nc2ccccc2s1)/c1ccccn1	88*	·	·	·	-2	-8
COc1ccc(NC(=O)Nc2ccc3c(c2)C(=O)N([C@@H](C)CO)C[C@H](C)[C@H](CN(C)Cc2ccncc2)OCCCC[C@H](C)O3)cc1	-3	·	·	·	88*[16.7 µM]	·
COC(=O)c1ccc(CSc2n[nH]c(C)n2)o1	78*	-6	-4	3	·	-9
Oc1ccc(C=NNc2ccccn2)c(O)c1	-5	15	2	-11	69*	6
CCCCN(C)CCCNC(=O)c1cc(=O)[nH]c2ccc(S(=O)(=O)N3CCCCC3C)cc12 (stereo not drawn)	9	-6	-1	0	60*	-14
SMILES	PAX8 reporter	PfHsp90 yeast 2	Rtt109 Vps75	Glyco luc inh	HIV Env fusion	Arr AP2 block
C[C@@H]1CCCCO[C@H](CN(C)C(=O)CCC(F)(F)F)[C@H](C)CN([C@H](C)CO)C(=O)c2cc(NC(=O)CCC(F)(F)F)ccc2O1	-3	·	·	·	87*[16.7 µM]	·
Fc1ccc(-c2nc3c4ccccc4ccn3c2Cc2ccsc2)cc1	-10	·	·	1	57*	·
CCc1ccc(Nc2n[n+](-c3ccccc3)c(-c3ccc(N(CC)CC)cc3)s2)cc1	82*	10	-22	22	39	-1
CC(C)NC(=O)Nc1ccc2c(c1)C(=O)N([C@@H](C)CO)C[C@@H](C)[C@@H](CN(C)C(=O)NC(C)C)O2	-14	·	·	·	·	·
c1ccc(CNc2nc(NCc3cccs3)nc3ccsc23)cc1	35	·	·	2	-3	·
COc1cccc(S(=O)(=O)N[C@@H]2CC[C@@H](CCn3cc(-c4ccccc4OC)nn3)O[C@@H]2CO)c1	29	·	·	·	1[16.7 µM]	·
COc1ccc(CNC(=O)N(C)C[C@@H]2OCc3ccccc3-c3c(n(C)c4ccccc34)C(=O)N([C@@H](C)CO)C[C@@H]2C)cc1	-16	·	·	·	100*	·
CN(C)C(=O)C[C@H]1CC[C@@H]2[C@H](COC[C@H](O)CN2Cc2nccs2)O1	-7	·	·	·	0[16.7 µM]	·
Cc1noc(C)c1NC(=O)Nc1ccc2c(c1)CC(=O)N([C@@H](C)CO)C[C@@H](C)[C@H](CN(C)S(=O)(=O)c1c(C)noc1C)O2	2	·	·	·	-1[16.7 µM]	·
Cc1cc(NC(=O)CC#N)n(-c2nc3ccccc3[nH]2)n1	-14	-7	1	7	-12	10
O=C(C[C@H]1C=C[C@@H](NC(=O)c2ccncc2)[C@H](CO)O1)NCC1CCCCC1	·	·	·	·	15[16.7 µM]	·
Cc1ccc(S(=O)(=O)NCc2ccc(C(=O)N3CCN(c4ccc([N+](=O)[O-])cc4)CC3)cc2)cc1	88*	10	10	-10	30	-5
COc1cc(/C=C2\S/C(=N/S(=O)(=O)c3ccccc3)NC2=O)c([N+](=O)[O-])cc1OC	·	-35	-5	0	-33	5
C[C@H](CO)N1C[C@H](C)[C@@H](CN(C)Cc2ccc(Oc3ccccc3)cc2)Oc2ccc(NC(=O)Nc3ccccc3)cc2CC1=O	53	·	·	·	0[16.7 µM]	·
COc1cc(/C=C2/CC/C(=C/c3ccc(O)c(OC)c3)C2=O)ccc1O	71*	-5	48	15	23	14
C[C@H]1CN([C@@H](C)CO)C(=O)c2cc(NC(=O)Cc3cn(C)c4ccccc34)ccc2O[C@H]1CN(C)Cc1ccc(C(F)(F)F)cc1	2	·	·	·	3[16.7 µM]	·
